Measured values reported in ChEMBL document CHEMBL2424563, “Semisynthesis of mallotus B from rottlerin: evaluation of cytotoxicity and apoptosis-inducing activity” (J Nat Prod, 2013).
pIC50: −log10 of the molar value. Calls of active or inactive are those of the source. The calls are words filed in the database; no cut-off is given here.

Key:
HL-60 [1] = assay: Cell cycle arrest in human HL60 cells assessed as accumulation at sub-G0 phase at 10 uM after 24 hrs by propidium iodide staining-based FACS flow cytometric analysis (reference value: 3%); format: functional
In short: (§1)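 HL-60 cells seeded at 0.44 × 10^6/mL and exposed to 10, 20, 30 or 40 μM for 24 h. Cells were pelleted at 400g, washed in ice-cold PBS and fixed overnight in ice-cold 70% ethanol at 4 °C. They were treated with RNase (0.2 mg/mL) for 1 h at 37 °C, then stained with PI (10 μg/mL) for 30 min in the dark. Flow cytometry collected 10 000 events (FL2-A vs FL2-W). Sub-G0, G1, S and G2 fractions were fitted by modelling software.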

HL-60 [2] = assay: Cell cycle arrest in human HL60 cells assessed as accumulation at G1 phase at 40 uM after 24 hrs by propidium iodide staining-based FACS flow cytometric analysis (reference value: 45%); format: functional; in short: as §1
HL-60 [3] = assay: Cell cycle arrest in human HL60 cells assessed as accumulation at G2 phase at 30 uM after 24 hrs by propidium iodide staining-based FACS flow cytometric analysis (reference value: 1%); format: functional; in short: as §1
HL-60 [4] = assay: Cell cycle arrest in human HL60 cells assessed as accumulation at sub-G0 phase at 20 uM after 24 hrs by propidium iodide staining-based FACS flow cytometric analysis (reference value: 3%); format: functional; in short: as §1
HL-60 [5] = assay: Cell cycle arrest in human HL60 cells assessed as accumulation at G2 phase at 10 uM after 24 hrs by propidium iodide staining-based FACS flow cytometric analysis (reference value: 1%); format: functional; in short: as §1
HL-60 [6] = assay: Cell cycle arrest in human HL60 cells assessed as accumulation at sub-G0 phase after 24 hrs by propidium iodide staining-based FACS flow cytometric analysis; format: functional
In short: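 HL-60 cells at 0.44 × 10^6/mL treated at 10, 20, 30 and 40 μM for 24 h. Collected at 400g, then fixed overnight in ice-cold 70% ethanol at 4 °C. RNase (0.2 mg/mL) at 37 °C for 1 h, then PI (10 μg/mL) for 30 min in the dark. Flow cytometry on 10 000 events, FL2-A vs FL2-W. Sub-G0 fraction taken as apoptotic.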

HL-60 [7] = assay: Cell cycle arrest in human HL60 cells assessed as accumulation at sub-G0 phase at 30 uM after 24 hrs by propidium iodide staining-based FACS flow cytometric analysis (reference value: 3%); format: functional; in short: as §1
HL-60 [8] = assay: Induction of apoptosis in human HL60 cells assessed as formation of scattered apoptotic bodies at 20 to 40 uM after 24 hrs by fluorescence microscopic analysis; format: functional, cell-based
In short: (§2)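 After 24 h exposure, HL-60 cells were pelleted at 400g, washed twice in PBS and fixed in cold acetic acid–methanol (1:3) for 3 h on ice. They were spread on slides and dried overnight at room temperature. Staining used Hoechst 33258 (5 μg/mL in 0.45 M disodium phosphate/0.01 M citric acid/0.05% Tween 20) for 30 min at room temperature. Slides were mounted in PBS–glycerol and viewed by fluorescence microscopy at 30× for condensed nuclei and apoptotic bodies.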

PC-3 = assay: Cytotoxicity against human PC3 cells after 48 hrs by MTT assay; format: functional, cell-based; conditions: PC-3, 48 h
In short: (§3)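 Cell lines from NCI, grown in RPMI1640 or MEM with 10% heat-inactivated FBS at 37 °C under 5% CO2. Seeded at 6000 cells/well overnight, then exposed to 1, 10, 30, 50 and 100 μM for 48 h. MTT (2.5 mg/mL) added for 3 h, formazan dissolved in DMSO, OD read at 540 nm (ref 620 nm). Growth taken as treated vs untreated absorbance, giving IC50.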

HL-60 [9] = assay: Cell cycle arrest in human HL60 cells assessed as accumulation at G2 phase at 20 uM after 24 hrs by propidium iodide staining-based FACS flow cytometric analysis (reference value: 1%); format: functional; in short: as §1
HepG2 = assay: Cytotoxicity against human HepG2 cells after 48 hrs by MTT assay; format: functional, cell-based; conditions: HepG2, 48 h; in short: as §3
HL-60 [10] = assay: Cell cycle arrest in human HL60 cells assessed as accumulation at G1 phase at 20 uM after 24 hrs by propidium iodide staining-based FACS flow cytometric analysis (reference value: 45%); format: functional; in short: as §1
HL-60 [11] = assay: Induction of mitochondrial membrane potential loss in human HL60 cells at 20 uM after 24 hrs by rhodamine-123 staining-based FACS flow cytometric analysis (reference value: 5%); format: functional
HL-60 [12] = assay: Induction of apoptosis in human HL60 cells assessed as cell wall deformation at 20 to 40 uM after 24 hrs by fluorescence microscopic analysis; format: functional, cell-based; in short: as §2
COLO 205 = assay: Cytotoxicity against human COLO205 cells after 48 hrs by MTT assay; format: functional, cell-based; conditions: COLO 205, 48 h; in short: as §3
HL-60 [13] = assay: Cell cycle arrest in human HL60 cells assessed as accumulation at S phase at 10 uM after 24 hrs by propidium iodide staining-based FACS flow cytometric analysis (reference value: 54%); format: functional; in short: as §1
HL-60 [14] = assay: Cell cycle arrest in human HL60 cells assessed as accumulation at G1 phase at 10 uM after 24 hrs by propidium iodide staining-based FACS flow cytometric analysis (reference value: 45%); format: functional; in short: as §1
HL-60 [15] = assay: Induction of apoptosis in human HL60 cells assessed as vesicle formation at 10 to 40 uM after 24 hrs by phase contrast microscopic analysis; format: functional, cell-based
In short: (§4)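 HL-60 cells were exposed to the test concentrations for 24 h. Unstained cells were then photographed under phase-contrast microscopy to assess cellular morphology.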

HL-60 [16] = assay: Induction of apoptosis in human HL60 cells assessed as nuclear condensation at 20 to 40 uM after 24 hrs by fluorescence microscopic analysis; format: functional, cell-based; in short: as §2
HL-60 [17] = assay: Induction of mitochondrial membrane potential loss in human HL60 cells at 30 uM after 24 hrs by rhodamine-123 staining-based FACS flow cytometric analysis (reference value: 5%); format: functional
HL-60 [18] = assay: Cell cycle arrest in human HL60 cells assessed as accumulation at S phase at 20 uM after 24 hrs by propidium iodide staining-based FACS flow cytometric analysis (reference value: 54%); format: functional; in short: as §1
HL-60 [19] = assay: Cell cycle arrest in human HL60 cells assessed as accumulation at G2 phase at 40 uM after 24 hrs by propidium iodide staining-based FACS flow cytometric analysis (reference value: 1%); format: functional; in short: as §1
HL-60 [20] = assay: Cell cycle arrest in human HL60 cells assessed as accumulation at G1 phase at 30 uM after 24 hrs by propidium iodide staining-based FACS flow cytometric analysis (reference value: 45%); format: functional; in short: as §1
HL-60 [21] = assay: Cell cycle arrest in human HL60 cells assessed as accumulation at sub-G0 phase at 40 uM after 24 hrs by propidium iodide staining-based FACS flow cytometric analysis (reference value: 3%); format: functional; in short: as §1
HL-60 [22] = assay: Induction of mitochondrial membrane potential loss in human HL60 cells at 40 uM after 24 hrs by rhodamine-123 staining-based FACS flow cytometric analysis (reference value: 5%); format: functional
HL-60 [23] = assay: Cell cycle arrest in human HL60 cells assessed as accumulation at S phase at 30 uM after 24 hrs by propidium iodide staining-based FACS flow cytometric analysis (reference value: 54%); format: functional; in short: as §1
MIA PaCa-2 = assay: Cytotoxicity against human MIAPaCa2 cells after 48 hrs by MTT assay; format: functional, cell-based; conditions: MIA PaCa-2, 48 h; in short: as §3
HL-60 [24] = assay: Cytotoxicity against human HL60 cells after 48 hrs by MTT assay; format: functional, cell-based; conditions: HL-60, 48 h; in short: as §3
HL-60 [25] = assay: Cell cycle arrest in human HL60 cells assessed as accumulation at S phase at 40 uM after 24 hrs by propidium iodide staining-based FACS flow cytometric analysis (reference value: 54%); format: functional; in short: as §1
HL-60 [26] = assay: Induction of mitochondrial membrane potential loss in human HL60 cells at 10 uM after 24 hrs by rhodamine-123 staining-based FACS flow cytometric analysis (reference value: 5%); format: functional
HL-60 [27] = assay: Induction of apoptosis in human HL60 cells assessed as shrinkage of cell size at 20 to 40 uM after 24 hrs by fluorescence microscopic analysis; format: functional, cell-based; in short: as §2
HL-60 [28] = assay: Induction of apoptosis in human HL60 cells assessed as blebbing of cell wall at 10 to 40 uM after 24 hrs by phase contrast microscopic analysis; format: functional, cell-based; in short: as §4

Compound	Activity (HL-60 [1]) [%]	Activity (HL-60 [2]) [%]	Activity (HL-60 [3]) [%]	Activity (HL-60 [4]) [%]	Activity (HL-60 [5]) [%]	Activity (HL-60 [7]) [%]	Activity (HL-60 [8])	pIC50 (PC-3)	Activity (HL-60 [9]) [%]	pIC50 (HepG2)	Activity (HL-60 [10]) [%]	Activity (HL-60 [11]) [%]	Activity (HL-60 [12])	pIC50 (COLO 205)	Activity (HL-60 [13]) [%]	Activity (HL-60 [14]) [%]	Activity (HL-60 [15])	Activity (HL-60 [16])	pIC50 (MIA PaCa-2)	pIC50 (HL-60 [24])	other results
CC(=O)c1c(O)c(C)c(O)c(Cc2c(O)c3c(c(C(=O)/C=C/c4ccccc4)c2O)OC(C)(C)C=C3)c1O [ROTTLERIN]	19.6	33	12	64	7	80	Active	< 4.70	12	< 4.70	58	28	Active	< 4.70	26	67	Active	Active	5.10	5.05	Activity (HL-60 [6]): Dose-dependent effect; Activity (HL-60 [17]): 61%; Activity (HL-60 [18]): 31%; Activity (HL-60 [19]): 4%; Activity (HL-60 [20]): 42%; Activity (HL-60 [21]): 84%; Activity (HL-60 [22]): 89%; Activity (HL-60 [23]): 46%; Activity (HL-60 [25]): 63%; Activity (HL-60 [26]): 18%; Activity (HL-60 [27]): Active; Activity (HL-60 [28]): Active
CC(=O)c1c(O)c(C)c(O)c(Cc2c(O)c(CC=C(C)C)c(O)c3c2O[C@H](c2ccccc2)CC3=O)c1O	14	60	7	26	5	29	Active	< 4.70	4	< 4.70	78	12	Active	< 4.70	20	75	Active	Active	5.05	4.80	Activity (HL-60 [17]): 25%; Activity (HL-60 [18]): 18%; Activity (HL-60 [19]): 18%; Activity (HL-60 [20]): 77%; Activity (HL-60 [21]): 55%; Activity (HL-60 [22]): 43%; Activity (HL-60 [23]): 16%; Activity (HL-60 [25]): 22%; Activity (HL-60 [26]): 6%; Activity (HL-60 [27]): Active; Activity (HL-60 [28]): Active
CC1(C)C=Cc2c(OCc3ccccc3)cc(O)c(C(=O)/C=C/c3ccccc3)c2O1	3	46	8	9	6	39	Active	< 4.70	8	< 4.70	45	23	Active	< 4.70	54	40	Active	Active	< 4.70	4.82	Activity (HL-60 [17]): 38%; Activity (HL-60 [18]): 48%; Activity (HL-60 [19]): 12%; Activity (HL-60 [20]): 43%; Activity (HL-60 [21]): 83%; Activity (HL-60 [22]): 68%; Activity (HL-60 [23]): 49%; Activity (HL-60 [25]): 42%; Activity (HL-60 [26]): 6%; Activity (HL-60 [27]): Active; Activity (HL-60 [28]): Active
CC[C@@]1(O)C(=O)OCc2c1cc1n(c2=O)Cc2cc3ccccc3nc2-1 [CAMPTOTHECIN]	–	–	–	–	–	–	–	5.92	–	6.70	–	–	–	7.30	–	–	–	–	6.72	7.22	–
